Our source for the caspase activation and AC10 values is PubChem BioAssay AID504346 (Broad Institute, 2011).

Each structure is given as a SMILES string. Active and inactive are the calls of the source.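 How the source made its calls: active means fitted curve reaches 10% of the positive control caspase activation at or below the top valid tested dose; inactive means signal shifts the opposite way, plus the rest.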

The nature of experiment [1]: apoptosis induction in MEWO without priming – cell-based, human MEWO, caspase luminescence, dry powder, set 3, counter-screen for Bcl2-A1 inhibitor project, dose response (AID 504346). As to conditions: MEWO unprimed cells, caspase-Glo luminescence, 3 h; at 35 µM (top of the series). In outline: (§1)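 Assay system: Unprimed human MEWO cells engineered to express A1 | Amount: 2500 cells per well | Compound: Pin-transferred compound | Measured by: CaspaseGlo luminescence | Buffer or medium: RPMI-1640 growth medium with 10% FBS | Read-out: Caspase activation level per well | Incubation: 3 h compound at 37 °C, 1 h detection reagent at room temperature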
(In general: A counterscreen serves to expose hits that act by an unwanted route or on another target.)

Experiment [2] relates to MEWO unprimed cells, caspase-Glo luminescence, 3 h. The experiment is described as above. The method, boiled down: as §1

With `Cn1c(=O)c([N+](=O)[O-])c(Cl)c2ccccc21`, the caspase activation in experiment [1] was 8.42% (inactive).

With `COCCn1c(=O)c([N+](=O)[O-])c(Sc2ccc(C)cc2)c2ccccc21`, the caspase activation in experiment [1] was 1.99% (inactive).

As for `O=c1[nH]c2ccccc2c(Cl)c1[N+](=O)[O-]`, in experiment [2], the AC10 is > 35 µM (inactive).

In the case of `CCn1c(=O)c(Sc2ccc(C)cc2)c(Sc2ccc(C)cc2)c2ccccc21`, the caspase activation in experiment [1] is 1.36% (inactive).

For `Cc1ccc(Sc2c([N+](=O)[O-])c(=O)n(C)c3ccccc23)cc1`, in experiment [1], the caspase activation was 1.27% (inactive).

Regarding `C/C(=N\Nc1nc(N2CCCCC2)nc(N2CCCCC2)n1)c1ccc(F)cc1`, in experiment [1], the caspase activation is -0.441% (inactive).

For the compound `O=C(COc1ccc(Cl)cc1Cl)NNc1nc(N2CCOCC2)nc(N2CCOCC2)n1`, the caspase activation in experiment [1] was -0.692% (inactive).

As for `CC1(C)CCC(c2ccc(Cl)cc2)=C(CN2CCN(c3ccc(C(=O)NS(=O)(=O)c4ccc(N[C@H](CCN5CCOCC5)CSc5ccccc5)c(S(=O)(=O)C(F)(F)F)c4)cc3)CC2)C1`, the AC10 in experiment [2] is 3.09 µM.

For `COCCn1c(=O)c([N+](=O)[O-])c(Cl)c2ccccc21`, the AC10 in experiment [2] was > 35 µM (inactive).

As to `COc1c([N+](=O)[O-])c(=O)n(C)c2ccccc12`, the caspase activation in experiment [1] is -0.158% (inactive).

`Cn1c(=O)c(Sc2ccccn2)c(Sc2ccccn2)c2ccccc21`: in experiment [1], the caspase activation was -0.272% (inactive).

Take `Cc1ccc(Sc2c(Sc3ccc(C)cc3)c3ccccc3n(C)c2=O)cc1`: in experiment [1], the caspase activation was 0.838% (inactive).

Consider `CCn1c(=O)c([N+](=O)[O-])c(Cl)c2ccccc21`, for which the caspase activation in experiment [1] is 5.44% (inactive).

As to `COc1ccc(N2CCN(c3nc(NCCc4ccc(OC)c(OC)c4)nc(N4CCOCC4)n3)CC2)cc1`, in experiment [1], the caspase activation was -0.115% (inactive).

With `COc1nc2ccccc2c(Cl)c1[N+](=O)[O-]`, in experiment [1], the caspase activation is 0.103% (inactive).

Turning to `COc1nc2ccccc2c(Sc2ccc(C)cc2)c1[N+](=O)[O-]`, the caspase activation in experiment [1] was 0.891% (inactive).

In the case of `COc1ccc(CCNc2nc(N3CCCC3)nc(N3CCCC3)n2)cc1OC`, in experiment [1], the caspase activation is 0.039% (inactive).

On to `Cc1ccc(S(=O)(=O)c2c([N+](=O)[O-])c(=O)n(C)c3ccccc23)cc1`, for which the caspase activation in experiment [1] was 2.24% (inactive).

Consider `O=c1[nH]c2ccccc2c(O)c1[N+](=O)[O-]`, for which the caspase activation in experiment [1] was -0.15% (inactive).

As to `COc1ccc(CCNc2nc(N3CCOCC3)nc(N3CCOCC3)n2)cc1OC`, in experiment [1], the caspase activation is 0.746% (inactive).

As to `CCn1c(=O)c([N+](=O)[O-])c(Sc2ccc(C)cc2)c2ccccc21`, in experiment [1], the caspase activation is 2.11% (inactive).

Regarding `O=c1c([N+](=O)[O-])c(Cl)c2ccccc2n1Cc1ccccc1`, in experiment [2], the AC10 was 33.6 µM.

With `COCCn1c(=O)c(Sc2ccc(C)cc2)c(Sc2ccc(C)cc2)c2ccccc21`, in experiment [1], the caspase activation was 1.05% (inactive).

Consider `Cc1ccc(Sc2c(Sc3ccc(C)cc3)c3ccccc3n(Cc3ccccc3)c2=O)cc1`, for which the caspase activation in experiment [1] was 0.136% (inactive).

Consider `Cn1c(=O)c([N+](=O)[O-])c(S(C)(=O)=O)c2ccccc21`, for which, in experiment [2], the AC10 is > 35 µM (inactive).

As to `Cc1ccc(Sc2c([N+](=O)[O-])c(=O)n(Cc3ccccc3)c3ccccc23)cc1`, the caspase activation in experiment [1] is 0.173% (inactive).

Turning to `Cn1c(=O)c([N+](=O)[O-])c(Sc2ccccn2)c2ccccc21`, the caspase activation in experiment [1] is 3.69% (inactive).
